Reference: ChEMBL document CHEMBL4513216, “Probing the Open Global Health Chemical Diversity Library for Multistage-Active Starting Points for Next-Generation Antimalarials” (ACS Infect Dis, 2020)

Test: Toxicity liver stage against HepG2, at 10uM
Format: cell-based
Parameters: test concentration 10 uM, cell line HepG2-A16-CD81EGFP
Details: human, HepG2-A16-CD81EGFP cells; read-out: INHIBITION
Outline: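 Uninfected HepG2-A16-CD81EGFP cells, 3 × 10^3 per well, 1536-well, plated on prespotted compound at 10 μM final, parasite-free screening media added to match infected plates; puromycin 10 μM positive, DMSO 0.5% negative; run in parallel with 48 h PbLuc assay at 37 °C, 5% CO2; viability by CellTiter-Glo luminescence, normalized to controls.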

Structure (SMILES) | cytotoxicity at 10 µM
Cc1csc(NC(=O)CN(C)CCOc2cccc(F)c2)n1 | 0.115%
COc1ccc(CNC[C@H]2COCc3nc4cc(F)ccc4n32)cn1 | 0.734%
CCS(=O)(=O)c1ccc2oc([C@H]3CCN(Cc4ccncc4)C3)nc2c1 | 23.7%
O=C1CO[C@H]2CN(S(=O)(=O)c3ccccc3)C[C@H]2N1Cc1ccccn1 | -1.11%
Cc1cc2nc(CO[C@H]3CN(C)C[C@H]3F)[nH]c2cc1C | 2.78%
COc1cccc(CN2CCCC2c2cccc(F)c2)c1OC (centres undefined) | 6.01%
N#Cc1cnc(N2CCC3(CC2)OCCO3)nc1N | 3.51%
CN(C)CCN(C)c1cc(N2CCN(c3ccccn3)CC2)ncn1 | 1.23%
CCOC(=O)N1[C@@H](c2ccco2)[C@@H](CO)C[C@]12CCCCNC2=O | 0.644%
O=C(CCC(=O)N1CCc2[nH]c3ccccc3c2C1)NCc1ccco1 | 3.59%
CC(C)C1SCC(=O)Nc2c1c(O)nn2C1CCCC1 (centres undefined) | 1.4%
CN1C(=O)c2cccc(NC(=O)c3cccc(S(C)(=O)=O)c3)c2C1=O | -7.75%
O=C(N1CCCC1)N1C[C@@H]2CCNC[C@@H]21 | 0.375%
CN(C)C(=O)C1CCC2(CCN(Cc3ccc4ccccc4n3)CC2)O1 (centres undefined) | 5.09%
Cc1csc(CN2CCC[C@]3(C[C@H](OCC4CC4)CO3)C2)n1 | -141%
Cc1nc(CN2C[C@@H]3CN(C(=O)c4ccoc4C)C[C@@H]3C2)cs1 | -144%
O=C(NCc1cnc2n1CCN(c1ncc(F)cn1)CC2)C1CCC1 | -0.881%
O=C(c1ccnn1COc1ccc(Cl)cc1)N1CCCC1 | -2.34%
CCc1oc2ccc(NS(=O)(=O)CC)cc2c1C(=O)OC | 5.05%
CN1CCN(C(=O)c2nnc3ccc(Cl)cc3n2)CC1 | 6.28%
COc1cccc(F)c1CN1CCC(c2nccc(C)n2)C1 (centres undefined) | 5.29%
Cc1cncnc1C1CCN(C(=O)C2(C)CCCCN2C)CC1 (centres undefined) | 1.06%

Structure (SMILES) | cytotoxicity at 10 µM
Cc1nccc(N(C)Cc2ncc(-c3ccccc3C(=O)O)s2)n1 | 1.31%
O=C(Cc1cccnc1)N1CCC(c2nnc(-c3ccccn3)o2)CC1 | 0.91%
Cc1ccc(CC2COCCN(S(=O)(=O)c3ccccc3)C2)nc1 (centres undefined) | -4.48%
O=C(Cc1ccccc1)NCc1ncc(-c2ccccc2C(=O)O)cn1 | -1.89%
Cc1n[nH]c(C)c1S(=O)(=O)N1CCC(Oc2ccccc2F)CC1 | 1.22%
CNC(=O)C1CCCN(C(=O)c2ccccc2-n2cc(CN)cn2)C1 (centres undefined) | -2.3%
Cc1c(CN2CCCC2(C)C(=O)NC2CCCC2)cnn1C (centres undefined) | 1.05%
Cc1cc2n(n1)[C@@H](C(F)(F)F)C[C@@H](C1CCCN(C(=O)C(C)C)C1)N2 (some centres undefined) | -22.1%
C[C@@H]1C[C@H](C(F)(F)F)n2nc(C3CCN(S(C)(=O)=O)CC3)cc2N1 | -16.9%
O=S1(=O)NC(C2CCN(Cc3ccncc3)CC2)Nc2ccccc21 (centres undefined) | -19.3%
CNC(=O)Cn1ccc2ccc(NC(=O)C(C)C)cc21 | 0.153%
Cc1nnc2n1CC(CNCc1nc(-c3ccsc3)no1)CC2 (centres undefined) | -4.68%
O=C(COCCOc1ccccc1)NC1CCN(c2ncccn2)CC1 | -4.9%
CCc1nnc2n1CCN(C(C(N)=O)c1ccc(F)cc1)C2 (centres undefined) | -8.13%
CC1Oc2c(cccc2C(=O)N2CCCCCC2)NC1=O (centres undefined) | -6.81%
CN(CCCn1cnc2c(N)ncnc21)Cc1ccccc1 | -4.87%
O=C1CCN(C(=O)NCCc2c[nH]c3ccc(Cl)cc23)CCN1 | 4.26%
CCC(=O)NC1CCCN(c2cncc(OCc3ccccc3)n2)C1 (centres undefined) | -2.08%
COc1ccc(C(C)NCCc2ccc(NC(C)=O)cc2)c(OC)c1 (centres undefined) | 4.49%
CCOCCNC(=O)Nc1ccc(OCc2noc(C3CC3)n2)cc1 | 6.48%
O=C(Cn1cccnc1=O)NCc1cccnc1OCC(F)(F)F | -11.9%
COc1ccc(S(=O)(=O)Nc2cccnc2-n2cncn2)cc1C | -6.87%

Structure (SMILES) | cytotoxicity at 10 µM
CNS(=O)(=O)c1ccccc1N1CCN(C(C)C(=O)OC)CC1 (centres undefined) | 0.375%
CC(C)Oc1ccc(CNC(=O)C2CCS(=O)(=O)C2)cn1 (centres undefined) | 0.788%
Cc1cnn(Cc2ccc(NC(=O)N[C@@H]3C=C[C@H](CO)C3)cc2)c1 | 7.76%
CCOc1ccc(CNC(=O)N2CCCC(CO)C2)cc1F (centres undefined) | 8.21%
CCc1n[nH]c(C2CN(C(=O)CCOCC(F)(F)F)CCO2)n1 (centres undefined) | 10.4%
CCn1ncc2c1CCCC2NCc1ccc2c(c1)OCCO2 (centres undefined) | -9.12%
CCc1csc(NC(=O)NCc2ccccn2)n1 | -4.61%
Cc1ccc(C(=O)NCC(c2cnn(C)c2)N(C)C)c(O)c1 (centres undefined) | -7.93%
O=C(CN1CCC(OCC2CCCO2)CC1)NCC(F)(F)F (centres undefined) | -1.2%
COc1ccccc1C(=O)N1CCN(CCc2scnc2C)CC1 | 1.79%
Cc1nc(CNC(=O)NC(C)c2ccc3c(c2)OCCCO3)cs1 (centres undefined) | -0.535%
CC(C)CC(CC(C)C)NC(=O)c1ccn(C)c(=O)c1 | -0.717%
NC(=O)Cn1ccc(NC(=O)C2(c3ccc(F)cc3)CC2)n1 | -2.82%
C=C(C)CN(CC)Cc1nc(C(C)(C)C)no1 | -4.57%
CC(C)c1cccc(-n2cc(O)c(C(=O)NCCCn3cccn3)n2)c1 | -1.59%
CCc1nc(CCNC(=O)Nc2ccc(C(=O)NC)cc2C)cs1 | 27.7%
O=C(CCNS(=O)(=O)c1ccccc1)NCc1ccoc1 | -0.886%
CC(O)CN1CCN(C(=O)CN(C)c2ccc(Cl)cn2)CC1 (centres undefined) | -1.95%
CCc1n[nH]c(C2CN(CC(=O)NCCc3ccsc3)CCO2)n1 (centres undefined) | -11%
CCN(CC)C(=O)c1ccc(NC(=O)CNc2ccc(Br)cc2F)cc1 | 4.52%
CC(C)OC[C@H]1CCC[C@]12CN(S(=O)(=O)c1cn(C)cn1)CCO2 | 5.19%
O=c1[nH][nH]cc1-c1ccnc(NCCN2CCCCC2)n1 | -10.4%

Structure (SMILES) | cytotoxicity at 10 µM
CN(C)c1ncc(-c2ccc(NC(=O)[C@@H]3CCCCN3)cc2)cn1 | -7.94%
CN(C)CCn1ccnc1C1CCCN(C(=O)CCc2cccnc2)C1 (centres undefined) | -3.64%
Cc1cc(N(C)CCC(O)c2ccccc2)n2nccc2n1 (centres undefined) | -2.84%
O=C(Nc1cnn(CC(=O)N2CCCCO2)c1)c1ccsc1 | -1.23%
CC(C)(CN1CCC(Cc2cccc(C(=O)O)c2)C1)N1CCOCC1 (centres undefined) | 3.98%
CC(O)C(=O)N1CCC(c2[nH]ncc2-c2ccccc2)CC1 (centres undefined) | -2%
Cc1cc(C)n(CCC2CC(=O)Nc3cc4[nH]ncc4cc32)n1 (centres undefined) | -6.17%
COc1ccccc1OC1CN(C(=O)Cc2c(C)nc(N)nc2C)C1 | 0.866%
COCC(=O)N1CCc2[nH]nc(-c3ccc4c(c3)OCO4)c2C1 | -137%
Cc1cc(S(=O)(=O)N2C[C@H](C3CC3)[C@@H](N)C2)c(C)s1 | -2.36%
COC(=O)N1CCC(c2nnc(Cn3ccnc3)n2C)CC1 | -110%
Cc1c(CN2CCc3[nH]cnc3C2C(=O)O)[nH]c2ccc(F)cc12 (centres undefined) | -4.23%
CN(C)c1ccc(C2CC(=O)Nc3c2cnn3Cc2ccco2)cc1 (centres undefined) | -3.08%
CN(CC1CCOC1)S(=O)(=O)c1cccc(C(=O)N2CCOCC2)c1 (centres undefined) | -13.3%
Cc1[nH]c2c(F)cccc2c1CC(=O)NCCCc1csc(N)n1 | -3.57%
N[C@@H]1c2ccccc2C2(CCN(C(=O)c3ccc(CO)o3)CC2)[C@H]1O | 3.92%
CC(=O)N1C[C@H]2CNC[C@@]2(C(=O)NCCOc2ccccc2F)C1 | 2.8%
CCc1[nH]c2c(CNC(=O)[C@@H]3CCCN3C)cc(C)cc2c1C | -3.33%
CCc1cc(CN(C)Cc2nc(-c3sccc3C)oc2C)on1 | -3.81%
O=C(Cn1nc2ccccc2n1)N1CCCn2cncc2C1 | 1.87%
O=C1CCCc2cc(S(=O)(=O)NCc3ccccn3)ccc2N1 | 2.41%
C1CCC(c2nn3c(C4CCCO4)nnc3s2)C1 (centres undefined) | 8.51%

Structure (SMILES) | cytotoxicity at 10 µM
Cc1nc2ccccc2c(=O)n1CCC(=O)N1CCCCCC1 | -6.57%
CCc1nnc2n1CCN(C(=O)c1cc3ccc(F)cc3nc1C)C2 | -9.37%
Cc1ccc(OCC(=O)NS(=O)(=O)c2cccnc2)cc1C | 4.36%
CC(C)Cc1noc(CN2CCOCC2)n1 | -2.27%
Cc1cnn(CCNCc2csc(-c3cccs3)n2)c1 | -9.91%
O=C(CCCc1nnc(-c2ccccc2)o1)N1CCN(CCO)CC1 | -6.31%
Cc1n[nH]c(C)c1NC(=O)CN1CCc2c(nc(C3CC3)n2C)C1 | -3.15%
CCN(Cc1ccc2c(c1)OCCO2)C(=O)NC(C)Cn1ccnc1 (centres undefined) | -2.79%
COCc1ccccc1CNc1cc(N2CCCC2CO)ncn1 (centres undefined) | -1.81%
Cc1nc(O)cc(C2(C)CCCNC2)n1 (centres undefined) | 2.98%
Cc1cc(C[C@@H]2COC[C@H]2NCc2ccc(C)c(C)c2)on1 | 8.1%
O=C(Nc1cccnc1)[C@H]1CO[C@H]2CCNC[C@H]2C1 | 9.24%
O=C(O)[C@]12CCCN(Cc3ccsc3)C[C@H]1CN(c1ccccn1)C2 | -139%
CCn1nc(C)cc1C(=O)N1C[C@@H]2C[C@@H](C)O[C@@H]2C1 | 5.53%
CC(C)C(=O)N1CC2(CCN(CC(C)(C)C)CC2)C1 | -5.28%
O=C(C1CCC2(CCN(CC3CCOCC3)CC2)O1)N1CCCC1 (centres undefined) | 1.91%
Cc1csc2nc3n(c(=O)c12)CCN(Cc1ccccn1)CC3 | -18.2%
O=S(=O)(C1CC1)N1CCOC2(CCCN(Cc3ccccn3)C2)C1 (centres undefined) | -0.78%
O=C(NCc1ccc(Cl)cc1)C1=NOC2(CCNC2)C1 (centres undefined) | -4.21%
CC(C)N(C)Cc1nnc2n1CCN(Cc1ccncc1)CC2 | -2.42%
c1ccc(CO[C@@H]2CO[C@@]3(CCN(Cc4ccccn4)C3)C2)nc1 | -9.62%
